The target of assay [1] is T1, DNA topoisomerase 1 (Homo sapiens) (UniProt P11387).
T1 sequence (whole entry): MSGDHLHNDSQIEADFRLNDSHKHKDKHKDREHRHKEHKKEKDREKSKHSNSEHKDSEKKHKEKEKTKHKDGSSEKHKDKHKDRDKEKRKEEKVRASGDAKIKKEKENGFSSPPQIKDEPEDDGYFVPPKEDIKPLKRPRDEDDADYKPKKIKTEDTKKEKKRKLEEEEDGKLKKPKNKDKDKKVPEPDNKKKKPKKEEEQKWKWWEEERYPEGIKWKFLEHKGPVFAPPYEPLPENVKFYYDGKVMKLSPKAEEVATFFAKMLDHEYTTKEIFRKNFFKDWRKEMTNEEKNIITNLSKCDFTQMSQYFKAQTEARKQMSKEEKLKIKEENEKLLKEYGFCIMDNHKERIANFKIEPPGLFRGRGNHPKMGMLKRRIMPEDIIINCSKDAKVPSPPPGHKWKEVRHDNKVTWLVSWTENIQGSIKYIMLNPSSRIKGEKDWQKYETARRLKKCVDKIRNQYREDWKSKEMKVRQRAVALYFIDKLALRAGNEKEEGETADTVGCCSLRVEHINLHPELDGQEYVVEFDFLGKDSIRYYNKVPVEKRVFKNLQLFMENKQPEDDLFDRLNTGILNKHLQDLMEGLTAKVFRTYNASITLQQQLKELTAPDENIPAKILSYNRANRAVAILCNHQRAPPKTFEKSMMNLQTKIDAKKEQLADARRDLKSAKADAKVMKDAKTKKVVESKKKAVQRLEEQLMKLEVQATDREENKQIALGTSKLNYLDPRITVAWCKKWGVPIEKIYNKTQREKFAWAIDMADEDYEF
Description: Inhibition of recombinant DNA topoisomerase1-mediated topo1-linked DNA relegation activity at 25 uM after 30 mins by […]. In short, it runs like this: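 Suicide topo I cleavage complex pre-formed on radiolabeled oligoduplex. Religation started by adding 5 pmol of 13-mer ON6 with compound present, at 37 °C. 25-mer religation product resolved on 20% urea/polyacrylamide gel and quantified by phosphorimager.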

The target of assay [2] is T1, DNA topoisomerase 1 (Homo sapiens). Description: Inhibition of recombinant DNA topoismerase1-mediated cleavage activity at 25 uM after 15 mins by […]. In short, it runs like this:
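32P-labeled ON5/ON4 oligoduplex (50 fmol) incubated with purified recombinant topoisomerase I (220 fmol) ± compound (25 µM) at 37 °C for 15 min. Stopped with SDS (0.5% final), then proteinase K digestion (1 mg/mL final). Cleavage products resolved on 20% denaturing urea/polyacrylamide gel.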

In assay [3] the test system is KB. As to the kind of experiment: Ratio of VP16 IC50 to compound IC50 for human KB cells. In kind it is functional.
Assay [4] has as its target T1, DNA topoisomerase 1 (Homo sapiens). Description: Inhibition of DNA topoisomerase 1 in human KB cells using [C14]thymidine assessed as protein-linked DNA breaks formation at 22.5 uM after 30 mins by […]. In kind it is cell-based. In short, it runs like this: (§1)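 KB cells labeled with [14C]thymidine for 24 h, then treated with compound (2.5 or 22.5 µM) at 37 °C. Protein-linked DNA breaks quantified by potassium-SDS co-precipitation.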

For assay [5], the system named is KB. As to the kind of experiment: Antiproliferative activity against human KB cells after 72 hrs by […] blue dye assay. Type of assay: functional, cell-based. An outline of the steps:
(§2)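 KB, etoposide-resistant KB/7D (kept in 7 µM etoposide), CPT-resistant KB CPT 100 (kept in 100 nM CPT) and revertant KB CPT 100rev cells, all grown in RPMI 1640 with 10% FBS. Log-phase cells seeded at 5000 cells/mL and exposed to a range of drug concentrations for 72 h. Growth read by […] blue dye assay; IC50 = 50% growth inhibition. Resistance ratio = KBCPT100 IC50 over KB IC50.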

The nature of assay [6]: Antiproliferative activity against human partially revertant camptothecin-resistant KBCPT100 cells after 72 hrs by […] blue dye assay. Type of assay: functional, cell-based. To be noted: KBCPT100, 72 h. In short, it runs like this:
as §2

Assay [7] is described as follows: Inhibition of DNA topoisomerase 2-mediated relegation activity at 250 uM after 30 mins by agarose gel electrophoresis.
Assay [8] can be described thus: Resistance ratio of IC50 for human camptothecin-resistant KBCPT100 cells to IC50 for human KB cells. Type of assay: functional. In short, it runs like this:
as §2

Assay [9] in a line: Antiproliferative activity against human camptothecin-resistant KBCPT100 cells after 72 hrs by […] blue dye assay. In kind it is functional, cell-based. To be noted: KBCPT100, 72 h. In short, it runs like this: as §2
Assay [10] in a line: Inhibition of DNA topoisomerase 2-mediated [alpha32P]dCTP-labelled pBR322 cleavage up to 25 uM after 30 mins by agarose gel electrophoresis.
A short description of assay [11]: Antiproliferative activity against human VP16-resistant KB-7d cells overexpressing MRP after 72 hrs by […] blue dye assay. In kind it is functional, cell-based. To be noted: KB7D. An outline of the steps:
as §2

The target of assay [12] is T1, DNA topoisomerase 1 (Homo sapiens). Description: Inhibition of DNA topoisomerase 1 in human KB cells using [C14]thymidine assessed as protein-linked DNA breaks formation at 2.5 uM after 30 mins by […]. Type of assay: cell-based. In short, it runs like this:
as §1

Activity calls are given as the source filed them. No cut-off for these calls is given here.

One may read the IC50 as the point on the concentration scale where inhibition reaches its midpoint. A low value points to greater potency.

As for `CC[C@@](O)(C(=O)NC(C)C)c1cc2n(c(=O)c1CO)Cc1c-2nc2ccccc2c1/C=N\c1ccccc1N[C@@H]1c2cc3c(cc2[C@@H](c2cc(OC)c(O)c(OC)c2)[C@H]2C(=O)OC[C@@H]21)OCO3`, the inhibition result in assay [1] and in [7] was “Active” in each case. In addition, the inhibition entry in assay [2] and in [10] was “inactive” throughout. The figures for the “Ratio IC50” value (in the assay with KB [3]; in assay [8]) were 8 and 2.8, respectively. For the same molecule, in assay [4], the fold change (FC) was found to be 7. For the same molecule, the IC50 is 60 nM with KB [5], 141 nM in assay [6], 206 nM in assay [9] and 61 nM in assay [11].
Regarding `COc1cc([C@@H]2c3cc4c(cc3[C@@H](O[C@@H]3O[C@@H]5CO[C@@H](C)O[C@H]5[C@H](O)[C@H]3O)[C@H]3COC(=O)[C@H]23)OCO4)cc(OC)c1O` [ETOPOSIDE], the IC50 in the assay with KB [5] was determined as 475 nM; in assay [6], 374 nM; in assay [9], 336 nM; in assay [11] it was 55000 nM.
`CC[C@@]1(O)C(=O)OCc2c1cc1n(c2=O)Cc2c-1nc1ccccc1c2/C=N\c1ccccc1N[C@@H]1c2cc3c(cc2[C@@H](c2cc(OC)c(O)c(OC)c2)[C@H]2C(=O)OC[C@@H]21)OCO3`: the inhibition entry in assay [1], in [12] and in [7] was “Active” each time. Moreover, the inhibition entry in [2] and in [10] was “inactive” throughout. Besides, the IC50 with KB [5] is 37 nM; in assay [6] it was 70 nM; in assay [9], 112 nM; in assay [11], 70 nM. Besides, the “Ratio IC50” value in assay [8] stood at 2.8.
For the molecule `CC[C@@]1(O)C(=O)OCc2c1cc1n(c2=O)Cc2cc3ccccc3nc2-1` [CAMPTOTHECIN], the IC50 in the assay with KB [5] worked out at 8.8 nM; in assay [6] it was 24 nM; in assay [9] it was 423 nM; in assay [11] it was 6.8 nM. For the same molecule, the “Ratio IC50” value in [8] is reported as 48.
Turning to `CC[C@@]1(O)C(=O)OCc2c1cc1n(c2=O)Cc2c-1nc1ccccc1c2/C=N\c1ccc(N[C@@H]2c3cc4c(cc3[C@@H](c3cc(OC)c(O)c(OC)c3)[C@H]3C(=O)OC[C@@H]32)OCO4)cc1`, the inhibition result in assay [1], in assay [12] and in assay [7] was “Active” in each case. Further, the inhibition entry in [2] and in assay [10] was “inactive” in each case. Besides, the IC50 with KB [5] came out at 24.5 nM; in assay [6] it was 44 nM; in [9], 95 nM; in [11], 37.5 nM. Also, the “Ratio IC50” value in [8] was found to be 2.8.
Take `CC[C@@](O)(C(=O)NC(C)C)c1cc2n(c(=O)c1CO)Cc1c-2nc2ccccc2c1/C=N\c1ccc(N[C@@H]2c3cc4c(cc3[C@@H](c3cc(OC)c(O)c(OC)c3)[C@H]3C(=O)OC[C@@H]32)OCO4)cc1`: the inhibition entry in assay [1], in [12] and in assay [7] was “Active” throughout. Moreover, the inhibition result in assay [2] and in assay [10] was “inactive” throughout. In addition, the “Ratio IC50” value is recorded as 10 with KB [3] and 2.8 in assay [8]. Further, the IC50 in the assay with KB [5] stood at 42.5 nM; in assay [6] it was 57 nM; in assay [9], 120 nM; in [11], 50 nM.

Values taken from ChEMBL document CHEMBL2157971, “Antitumor agents 294. Novel E-ring-modified camptothecin-4β-anilino-4'-O-demethyl-epipodophyllotoxin conjugates as DNA topoisomerase I inhibitors and cytotoxic agents” (Bioorg Med Chem, 2012).
